biological target: T1, cholesterol side-chain cleavage cytochrome P450 (mitochondrial) (Bos taurus, UniProt P00189); assay: Percent inhibition of cholesterol side-chain cleavage cytochrome P450 at 10 uM in bovine adrenocortical mitochondrial acetone powder preparations; details: cattle
T1 sequence (P00189 whole entry): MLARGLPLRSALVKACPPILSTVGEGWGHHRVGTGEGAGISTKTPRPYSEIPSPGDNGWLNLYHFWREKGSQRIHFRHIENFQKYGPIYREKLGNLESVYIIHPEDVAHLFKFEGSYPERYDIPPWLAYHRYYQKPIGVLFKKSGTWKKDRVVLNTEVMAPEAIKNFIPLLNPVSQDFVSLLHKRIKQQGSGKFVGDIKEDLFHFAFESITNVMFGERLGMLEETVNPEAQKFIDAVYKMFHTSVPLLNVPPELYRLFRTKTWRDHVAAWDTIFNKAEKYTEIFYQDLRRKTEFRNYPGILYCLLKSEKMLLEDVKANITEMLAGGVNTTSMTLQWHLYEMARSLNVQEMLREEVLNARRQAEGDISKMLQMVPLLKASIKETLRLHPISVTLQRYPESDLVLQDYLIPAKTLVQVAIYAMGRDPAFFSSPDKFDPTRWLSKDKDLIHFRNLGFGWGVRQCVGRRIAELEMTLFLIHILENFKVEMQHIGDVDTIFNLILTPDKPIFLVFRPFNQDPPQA
How it was run: (§1)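 CSCC activity in adrenal preparations assayed by the previously reported method. Inhibitor tested at a final concentration of 100 μM or below. Isocaproic acid product volatilized in a heated vacuum desiccator and measured by liquid scintillation counting. Percent inhibition is taken from at least six data points across two separate experiments, with standard deviation from the mean.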

inhibition at 10 µM | SMILES
89% | CCC(C)CNC(C)[C@H]1CC[C@H]2[C@@H]3CC=C4C[C@@H](OC)CC[C@]4(C)[C@H]3CC[C@]12C (some centres undefined)
75% | CC(C)CCNC(C)[C@H]1CC[C@H]2[C@@H]3CC=C4C[C@@H](O)CC[C@]4(C)[C@H]3CC[C@]12C (some centres undefined)
86% | CO[C@H]1CC[C@@]2(C)C(=CC[C@H]3[C@@H]4CC[C@H](C(C)NCCC(C)C)[C@@]4(C)CC[C@@H]32)C1 (some centres undefined)
30% | CO[C@H]1CCC2(C)C(=CCC3C2CCC2(C)C3CC[C@@H]2N(C)CCCC(C)C)C1 (some centres undefined)

SMILES | inhibition at 10 µM
CC(C)CCCN(C)[C@H]1CCC2C3CC=C4C[C@@H](O)CCC4(C)C3CCC21C (some centres undefined) | 29%

biological target: T1, cholesterol side-chain cleavage cytochrome P450 (mitochondrial); assay: Percent inhibition of cholesterol side-chain cleavage cytochrome P450 at 1 uM in bovine adrenocortical mitochondrial acetone powder preparations; details: cattle; how it was run: as §1

inhibition at 1 µM | SMILES
12% | CCC(C)CNC(C)[C@H]1CC[C@H]2[C@@H]3CC=C4C[C@@H](OC)CC[C@]4(C)[C@H]3CC[C@]12C (some centres undefined)
10% | CC(C)CCNC(C)[C@H]1CC[C@H]2[C@@H]3CC=C4C[C@@H](O)CC[C@]4(C)[C@H]3CC[C@]12C (some centres undefined)
14% | CO[C@H]1CC[C@@]2(C)C(=CC[C@H]3[C@@H]4CC[C@H](C(C)NCCC(C)C)[C@@]4(C)CC[C@@H]32)C1 (some centres undefined)

biological target: T1, cholesterol side-chain cleavage cytochrome P450 (mitochondrial); assay: Percent inhibition of cholesterol side-chain cleavage cytochrome P450 at 100 uM in bovine adrenocortical mitochondrial acetone powder preparations; details: cattle; how it was run: as §1

inhibition at 100 µM | SMILES
21% | CO[C@H]1CC[C@@]2(C)C(CC[C@H]3[C@@H]4CC[C@H](C(C)NCCC(C)C)[C@@]4(C)CC[C@@H]32)C1 (some centres undefined)
100% | CCC(C)CNC(C)[C@H]1CC[C@H]2[C@@H]3CC=C4C[C@@H](OC)CC[C@]4(C)[C@H]3CC[C@]12C (some centres undefined)
93% | CC(C)CCNC(C)[C@H]1CC[C@H]2[C@@H]3CC=C4C[C@@H](O)CC[C@]4(C)[C@H]3CC[C@]12C (some centres undefined)
99% | CO[C@H]1CC[C@@]2(C)C(=CC[C@H]3[C@@H]4CC[C@H](C(C)NCCC(C)C)[C@@]4(C)CC[C@@H]32)C1 (some centres undefined)
3% | CC(C)CCNC(C)[C@H]1CC[C@H]2[C@@H]3CCC4CC(=O)CC[C@]4(C)[C@H]3CC[C@]12C (some centres undefined)
3% | CO[C@@H]1CC[C@@]2(C)C(CC[C@H]3[C@@H]4CC[C@H](N(C)CCCC(C)C)[C@@]4(C)CC[C@@H]32)C1 (some centres undefined)
26% | CC(C)CCCN(C)[C@H]1CC[C@H]2[C@@H]3CCC4C[C@@H](O)CC[C@]4(C)[C@H]3CC[C@]12C (some centres undefined)
5% | CO[C@H]1CCC2(C)C(CC[C@@H]3[C@@H]2CCC2(C)[C@@H](N(C)CCCC(C)C)CC[C@@H]32)C1 (some centres undefined)
86% | CO[C@H]1CCC2(C)C(=CCC3C2CCC2(C)C3CC[C@@H]2N(C)CCCC(C)C)C1 (some centres undefined)

SMILES | inhibition at 100 µM
CC(C)CCNC(C)[C@H]1CC[C@H]2[C@@H]3CCC4C[C@@H](O)CC[C@]4(C)[C@H]3CC[C@]12C (some centres undefined) | 28%
CC(C)CCCN(C)[C@H]1CCC2C3CC=C4C[C@@H](O)CCC4(C)C3CCC21C (some centres undefined) | 78%

From ChEMBL document CHEMBL1121691, “Inhibition of cholesterol side-chain cleavage. 4. Synthesis of A or B ring modified azacholesterols” (J Med Chem, 1981)
